Results: ChEMBL document CHEMBL3232719 (J Med Chem, 2014)
Activity calls are given as the source filed them. No cut-off for these calls is given here.

Key:
26S proteasome [1] = assay: Inhibition of chymotrypsin-like activity of human 20S proteasome using Suc-LLVY-AMC as substrate; format: protein-complex assay
HCT-116 [2] = assay: Inhibition of human HCT116 cell growth; format: functional, cell-based
26S proteasome [3] = assay: Inhibition of caspase-like activity of human 20S proteasome using Ac-nLPnLD-AMC as substrate; format: protein-complex assay
26S proteasome [4] = assay: Inhibition of trypsin-like activity of human 20S proteasome using Ac-RLR-AMC as substrate; format: protein-complex assay
[5] = target: T1, Proteasome subunit beta type-8 (Homo sapiens, UniProt P28062); assay: Inhibition of beta5i subunit of immunoproteasome (unknown origin) by active-site ELISA
T1 sequence (P28062 whole entry): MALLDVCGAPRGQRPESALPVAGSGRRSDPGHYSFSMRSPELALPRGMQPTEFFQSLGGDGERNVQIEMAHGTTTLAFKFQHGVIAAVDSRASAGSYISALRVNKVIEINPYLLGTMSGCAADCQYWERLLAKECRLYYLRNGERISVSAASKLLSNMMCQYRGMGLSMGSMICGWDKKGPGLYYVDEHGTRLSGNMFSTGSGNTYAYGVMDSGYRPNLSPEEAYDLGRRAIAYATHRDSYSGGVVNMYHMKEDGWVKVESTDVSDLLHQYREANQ

[6] = target: T2, Lysosomal protective protein (Homo sapiens, UniProt P10619); assay: Inhibition of recombinant cathepsin A (unknown origin) using Mca-Arg-Pro-Pro-Gly-Phe-Ser-Ala-Phe-Lys(Dnp)-OH as substrate incubated with enzyme for 5 mins prior to substrate challenge for 2 hrs by spectrofluorometer analysis
T2 sequence (P10619 whole entry): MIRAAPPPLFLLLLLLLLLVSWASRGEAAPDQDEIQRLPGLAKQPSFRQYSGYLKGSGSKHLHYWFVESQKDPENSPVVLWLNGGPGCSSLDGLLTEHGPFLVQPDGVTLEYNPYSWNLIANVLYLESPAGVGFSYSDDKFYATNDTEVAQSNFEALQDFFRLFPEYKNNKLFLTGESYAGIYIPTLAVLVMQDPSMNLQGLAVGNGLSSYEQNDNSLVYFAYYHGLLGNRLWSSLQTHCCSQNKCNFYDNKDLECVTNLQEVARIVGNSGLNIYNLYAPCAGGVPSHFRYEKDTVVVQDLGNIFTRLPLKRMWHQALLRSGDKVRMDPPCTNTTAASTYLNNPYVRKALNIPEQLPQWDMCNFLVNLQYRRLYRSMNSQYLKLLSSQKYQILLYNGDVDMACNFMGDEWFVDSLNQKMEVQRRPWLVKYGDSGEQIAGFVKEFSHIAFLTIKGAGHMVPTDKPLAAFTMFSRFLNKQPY

Cathepsin B = Cathepsin B (Homo sapiens, UniProt P07858); assay: Inhibition of recombinant cathepsin B (unknown origin) using Z-Leu-Arg-AMC as substrate by spectrofluorometer analysis
Cathepsin G = target: T3, Cathepsin G (Homo sapiens, UniProt P08311); assay: Inhibition of recombinant cathepsin G (unknown origin) using Suc-Ala-Ala-Pro-Phe-AMC as substrate by spectrofluorometer analysis
T3 sequence (P08311 whole entry): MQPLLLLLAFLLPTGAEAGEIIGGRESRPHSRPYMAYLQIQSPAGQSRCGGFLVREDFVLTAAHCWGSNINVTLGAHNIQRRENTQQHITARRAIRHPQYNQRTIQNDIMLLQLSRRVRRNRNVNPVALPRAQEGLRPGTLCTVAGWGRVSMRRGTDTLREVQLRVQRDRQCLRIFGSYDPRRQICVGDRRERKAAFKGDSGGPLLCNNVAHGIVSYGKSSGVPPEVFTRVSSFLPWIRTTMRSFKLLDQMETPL

HCT-116 [7] = assay: Cell cycle arrest in human HCT116 cells assessed as accumulation at G1 phase at 100 nM after 24 hrs by propidium iodide staining based flow cytometry (reference value: 35.6%); format: functional
HCT-116 [8] = assay: Cell cycle arrest in human HCT116 cells assessed as accumulation at S phase at 100 nM after 24 hrs by propidium iodide staining based flow cytometry (reference value: 45.3%); format: functional
HCT-116 [9] = assay: Cell cycle arrest in human HCT116 cells assessed as accumulation at G2/M phase at 100 nM after 24 hrs by propidium iodide staining based flow cytometry (reference value: 19.1%); format: functional
HCT-116 [10] = assay: Induction of apoptosis in human HCT116 cells assessed as increase in p53 expression by immunoblot analysis; format: functional, cell-based
Summary of the method: (§1)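 HCT116 cells were treated with compound or DMSO vehicle. Lysates were immunoblotted for p53 accumulation and for cleaved PARP as the apoptosis marker.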

HCT-116 [11] = assay: Induction of apoptosis in human HCT116 cells assessed as increase in PARP cleavage by immunoblot analysis; format: functional, cell-based; summary of the method: as §1
[12] = target: T4, Proteasome Macropain subunit MB1 (Homo sapiens, UniProt P28074); assay: Inhibition of beta5 subunit of constitutive proteasome (unknown origin) by active-site ELISA
T4 sequence (P28074 whole entry): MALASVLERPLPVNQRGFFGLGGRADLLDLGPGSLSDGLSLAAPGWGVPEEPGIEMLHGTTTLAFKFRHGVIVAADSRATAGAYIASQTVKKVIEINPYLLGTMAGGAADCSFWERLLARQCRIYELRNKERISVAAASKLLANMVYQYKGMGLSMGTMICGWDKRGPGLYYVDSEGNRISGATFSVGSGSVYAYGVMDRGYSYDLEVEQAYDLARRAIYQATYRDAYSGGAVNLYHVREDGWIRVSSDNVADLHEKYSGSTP

[13] = Inhibition of caspase-like activity of proteasome (unknown origin); parameters: species or system Homo sapiens
[14] = target: T5, Proteasome Macropain subunit MB1 (Homo sapiens) (UniProt P28074); assay: Binding affinity to beta5 subunit of 20S proteasome (unknown origin) assessed as dissociation half-life
T5 sequence (whole entry): T4 sequence (P28074 whole entry)
Summary of the method: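 Human 20S proteasome was preincubated with inhibitor. Chymotrypsin-like activity was then measured before and after removal of free inhibitor by dialysis (wash-out), with reference reversible and irreversible inhibitors run alongside.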

| SMILES | IC50 (26S proteasome [1]) [nM] | IC50 (HCT-116 [2]) [nM] | IC50 (26S proteasome [3]) [nM] | IC50 (26S proteasome [4]) [nM] | further results |
| --- | --- | --- | --- | --- | --- |
| CC(=O)N[C@@H](CC(=O)NCC(COCc1ccccc1)COCc1ccccc1)C(=O)N[C@@H](CC(C)C)B(O)O | 7.7 | 79.6 | – | – | – |
| CC[C@H](C)[C@@H]1C(=O)O[C@H]1C(=O)N[C@H]1C[C@@H]1C[C@@H](CCc1ccccc1)NC(=O)[C@H](C)NC(=O)OCc1ccccc1 | 5.7 | 1820 | – | – | – |
| CC(=O)N[C@@H](CC(=O)NCCC(COCc1ccccc1)COCc1ccccc1)C(=O)N[C@@H](CC(C)C)B1O[C@@H]2C[C@@H]3C[C@@H](C3(C)C)[C@]2(C)O1 | 2.7 | 31.8 | 150 | 2700 | IC50 [5]: 31 nM; IC50 [6]: > 30000 nM; IC50 (Cathepsin B): > 30000 nM; IC50 (Cathepsin G): > 30000 nM; Activity (HCT-116 [7]): 3.2%; Activity (HCT-116 [8]): 25.1%; Activity (HCT-116 [9]): 71.7%; Activity (HCT-116 [10]): Active; Activity (HCT-116 [11]): Active; IC50 [12]: 140 nM |
| CC(C)C[C@H](NC(=O)[C@H](CC(=O)NCCC(COCc1ccccc1)COCc1ccccc1)NC(=O)c1cc(Cl)ccc1Cl)B1O[C@@H]2C[C@@H]3C[C@@H](C3(C)C)[C@]2(C)O1 | 5.9 | 140 | 250 | > 10000 | – |
| CC(C)C[C@H](NC(=O)[C@@H](NC(=O)c1cccc(-c2ccccc2)n1)[C@@H](C)O)B(O)O [DELANZOMIB] | – | – | – | – | IC50 [13]: 70 nM |
| CC(C)C[C@H](NC(=O)CNC(=O)c1cc(Cl)ccc1Cl)B1OC(=O)CC(CC(=O)O)(C(=O)O)O1 (stereo partly drawn) | – | – | – | – | T1/2 [14]: 18 min |
| CC(=O)N[C@@H](CC(=O)NCCCC(COCc1ccccc1)COCc1ccccc1)C(=O)N[C@@H](CC(C)C)B1O[C@@H]2C[C@@H]3C[C@@H](C3(C)C)[C@]2(C)O1 | 4.1 | 43 | 120 | 2700 | – |
| CC(C)C[C@H](NC(=O)[C@H](CCc1ccccc1)NC(=O)CN1CCOCC1)C(=O)N[C@@H](Cc1ccccc1)C(=O)N[C@@H](CC(C)C)C(=O)[C@@]1(C)CO1 [CARFILZOMIB] | – | – | – | – | IC50 [6]: > 30000 nM; IC50 (Cathepsin B): 11000 nM; IC50 (Cathepsin G): > 30000 nM |
| CC(C)C[C@H](NC(=O)[C@H](CC(=O)NCCC(COCc1ccccc1)COCc1ccccc1)NC(=O)c1ccccc1)B1O[C@@H]2C[C@@H]3C[C@@H](C3(C)C)[C@]2(C)O1 | 7.8 | 60 | 130 | 2700 | – |
| CC[C@H](C)[C@@H]1C(=O)O[C@H]1C(=O)NCCC(COCc1ccccc1)COCc1ccccc1 | 29 | > 10000 | – | – | – |
| CC(=O)N[C@@H](CCC(=O)NCCCC(COCc1ccccc1)COCc1ccccc1)C(=O)N[C@@H](CC(C)C)B1O[C@@H]2C[C@@H]3C[C@@H](C3(C)C)[C@]2(C)O1 | 4.1 | 67.2 | 46 | 3000 | – |
| CNC(=O)C[C@H](NC(C)=O)C(=O)N[C@@H](CC(C)C)B1O[C@@H]2C[C@@H]3C[C@@H](C3(C)C)[C@]2(C)O1 | 54 | 2500 | 500 | > 10000 | – |
| CC[C@H](C)[C@@H]1C(=O)O[C@H]1C(=O)N[C@H]1C[C@H]1C[C@H](NC(=O)[C@H](C)N)C(=O)O [BELACTOSIN A] | 1400 | – | – | – | – |
| CC(=O)N[C@@H](CCC(=O)NCCC(COCc1ccccc1)COCc1ccccc1)C(=O)N[C@@H](CC(C)C)B1O[C@@H]2C[C@@H]3C[C@@H](C3(C)C)[C@]2(C)O1 | 5.7 | 110 | 76 | 2500 | – |
| CC(=O)N[C@@H](CC(=O)NCCCCOCc1ccccc1)C(=O)N[C@@H](CC(C)C)B1O[C@@H]2C[C@@H]3C[C@@H](C3(C)C)[C@]2(C)O1 | 4.8 | 130 | 170 | 2170 | IC50 [5]: 59 nM; IC50 [6]: > 30000 nM; IC50 (Cathepsin B): > 30000 nM; IC50 (Cathepsin G): > 30000 nM; Activity (HCT-116 [7]): 22.9%; Activity (HCT-116 [8]): 26.6%; Activity (HCT-116 [9]): 50.5%; Activity (HCT-116 [10]): Active; Activity (HCT-116 [11]): Active; IC50 [12]: 280 nM |
| CC(C)C[C@H](NC(=O)[C@H](Cc1ccccc1)NC(=O)c1cnccn1)B(O)O [BORTEZOMIB] | – | 5 | – | – | IC50 [6]: 9200 nM; IC50 (Cathepsin B): > 30000 nM; IC50 (Cathepsin G): 3100 nM; Activity (HCT-116 [7]): 3%; Activity (HCT-116 [8]): 21%; Activity (HCT-116 [9]): 76% |
| CC(C)C[C@H](NC(=O)[C@H](CC(=O)NCCC(COCc1ccccc1)COCc1ccccc1)NC(=O)c1cnccn1)B1O[C@@H]2C[C@@H]3C[C@@H](C3(C)C)[C@]2(C)O1 | 7.1 | 45 | 210 | 3300 | – |
| CC(=O)N[C@@H](CC(=O)NCC(COCc1ccccc1)COCc1ccccc1)C(=O)N[C@@H](CC(C)C)B1O[C@@H]2C[C@@H]3C[C@@H](C3(C)C)[C@]2(C)O1 | 3.9 | 45.4 | 140 | 1100 | – |
| CC(C)C[C@H](NC(=O)[C@H](CC(=O)NCCC(COCc1ccccc1)COCc1ccccc1)NC(=O)c1cccc(-c2ccccc2)n1)B1O[C@@H]2C[C@@H]3C[C@@H](C3(C)C)[C@]2(C)O1 | 7.5 | 260 | 1000 | > 10000 | – |
| CC(=O)N[C@@H](CCC(=O)NCC(COCc1ccccc1)COCc1ccccc1)C(=O)N[C@@H](CC(C)C)B1O[C@@H]2C[C@@H]3C[C@@H](C3(C)C)[C@]2(C)O1 | 5.1 | 63.6 | 75 | 2400 | – |
| CC(=O)N[C@@H](CSC(=O)[C@]1([C@@H](O)C(C)C)NC(=O)[C@H](C)[C@@H]1O)C(=O)O [LACTACYSTIN] | – | – | – | – | IC50 [5]: > 3000 nM |
